Assay results published in ChEMBL document CHEMBL3232844, “Synthesis and structure activity relationships of schweinfurthin indoles” (2014).

Key:
Format in all cases: functional
[1] = tested on: MDA-MB-231; assay: Cytotoxicity against human MDA-MB-231 cells
Outline: (§1)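 Tested in a 60-cell-line human tumor panel screen; the read-out is growth inhibition, reported as GI50 for each cell line.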

[2] = tested on: NCI-H460; assay: Cytotoxicity against human NCI-H460 cells; outline: as §1
[3] = tested on: SK-MEL-2; assay: Cytotoxicity against human SK-MEL-2 cells; outline: as §1
[4] = Cytotoxicity against human UACC257 cells
Outline: (§2)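 Cell line run as part of the 60-cell-line screening panel; growth inhibition was reported as a GI50 for each line.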

[5] = tested on: M14; assay: Cytotoxicity against human M14 cells; outline: as §1
[6] = tested on: CAKI-1; assay: Cytotoxicity against human Caki1 cells; outline: as §1
[7] = tested on: IGROV-1; assay: Cytotoxicity against human IGROV1 cells; outline: as §1
[8] = Cytotoxicity against human NCI-ADR-RES cells; outline: as §1
[9] = tested on: MOLT-4; assay: Cytotoxicity against human MOLT4 cells; outline: as §1
[10] = tested on: MDA-MB-435; assay: Cytotoxicity against human MDA-MB-435 cells; outline: as §1
[11] = tested on: RXF 393; assay: Cytotoxicity against human RXF393 cells; outline: as §1
[12] = tested on: SNB-75; assay: Cytotoxicity against human SNB75 cells; outline: as §2
[13] = tested on: CCRF-CEM; assay: Cytotoxicity against human CCRF-CEM cells
[14] = tested on: ACHN; assay: Cytotoxicity against human ACHN cells; outline: as §1
[15] = Cytotoxicity against human HCT15 cells; outline: as §1
[16] = tested on: MCF7; assay: Cytotoxicity against human MCF7 cells; outline: as §1
[17] = tested on: HL-60(TB); assay: Cytotoxicity against human HL-60(TB) cells
Outline: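 Tested within the NCI 60-cell-line screen, with GI50 as the read-out. Values are the average of two independent experiments. The lowest concentration tested was 10 nM.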

[18] = tested on: A498; assay: Cytotoxicity against human A498 cells; outline: as §1
[19] = tested on: SF-539; assay: Cytotoxicity against human SF539 cells; outline: as §1
[20] = Cytotoxicity against human EKVX cells; outline: as §1
[21] = tested on: HCT-116; assay: Cytotoxicity against human HCT116 cells; outline: as §1
[22] = tested on: SK-OV-3; assay: Cytotoxicity against human SKOV3 cells; outline: as §1
[23] = read-out: pLC50 (the source's name) (converted)

Compound COc1cc(/C=C/c2cc(OC)c3c(C/C=C(\C)CCC=C(C)C)c[nH]c3c2)cc2c1O[C@]1(C)CC[C@@H](O)C(C)(C)[C@H]1C2 has an LC50 [1] of 66.1 µM, a TGI ([1]; read-out: pTGI (converted)) of 12.9 µM and a GI50 [2] of 1.17 µM. It also gave a CC50 [2, 23] of 43.7 µM, a TGI ([2]; read-out: pTGI (converted)) of 9.12 µM and a GI50 [3] of 1 µM. It also gave a CC50 [3, 23] of 63.1 µM, a TGI ([3]; read-out: pTGI (converted)) of 9.77 µM and a GI50 ([4]; UACC-257) of 5.75 µM. For the same compound, the CC50 ([4]; UACC-257, read-out: pLC50 (the source's name) (converted)) was 81.3 µM, the TGI ([4]; UACC-257, read-out: pTGI (converted)) was 25.7 µM and the GI50 [5] was 1.17 µM. The CC50 [5, 23] was 8.51 µM, the TGI ([5]; read-out: pTGI (converted)) was 3.16 µM and the GI50 [6] was 0.603 µM. It also gave an LC50 [6] greater than 100 µM, a TGI ([6]; read-out: pTGI (converted)) of 3.89 µM and a GI50 [7] of 3.8 µM. The CC50 [7, 23] was 91.2 µM, the TGI ([7]; read-out: pTGI (converted)) was 24 µM and the GI50 [8] was 14.8 µM. It also gave a CC50 [8, 23] greater than 100 µM, a TGI ([8]; read-out: pTGI (converted)) greater than 100 µM and a GI50 [9] of 0.251 µM. For the same compound, the CC50 [9, 23] was greater than 100 µM, the TGI ([9]; read-out: pTGI (converted)) was 0.851 µM and the GI50 [10] was 1.62 µM. The CC50 [10, 23] was greater than 100 µM, the TGI ([10]; read-out: pTGI (converted)) was 17.4 µM and the GI50 [11] was 0.055 µM. It also gave an LC50 [11] of 1 µM, a TGI ([11]; read-out: pTGI (converted)) of 0.251 µM and a GI50 [12] of 0.145 µM. The CC50 [12, 23] was 40.7 µM, the TGI ([12]; read-out: pTGI (converted)) was 0.692 µM and the GI50 [13] was 0.295 µM. For the same compound, the CC50 [13, 23] was greater than 100 µM, the GI50 [14] was 0.661 µM and the LC50 (concentration killing 50% of cells) [14] was 85.1 µM. It also gave a TGI ([14]; read-out: pTGI (converted)) of 16.2 µM, a GI50 ([15]; HCT-15) of 1.82 µM and a CC50 ([15]; HCT-15, read-out: pLC50 (the source's name) (converted)) of 66.1 µM. The TGI ([15]; HCT-15, read-out: pTGI (converted)) was 11.5 µM, the GI50 [16] was 1.02 µM and the LC50 [16] was 12.6 µM. It also gave a TGI ([16]; read-out: pTGI (converted)) of 3.39 µM, a GI50 [17] of 0.363 µM and a CC50 [17, 23] greater than 100 µM. The TGI ([17]; read-out: pTGI (converted)) was 10.5 µM, the GI50 [18] was 1.02 µM and the CC50 [18, 23] was 16.6 µM. It also gave a TGI ([18]; read-out: pTGI (converted)) of 3.72 µM, a GI50 [19] of 0.148 µM and a CC50 [19, 23] of 5.37 µM. The TGI ([19]; read-out: pTGI (converted)) was 0.871 µM, the GI50 [20] was 1.82 µM and the CC50 [20, 23] was greater than 100 µM. It also gave a TGI ([20]; read-out: pTGI (converted)) greater than 100 µM, a GI50 [21] of 0.933 µM and a CC50 [21, 23] of 43.7 µM. The TGI ([21]; read-out: pTGI (converted)) was 12.9 µM, the GI50 [22] was 1.23 µM and the LC50 [22] was greater than 100 µM. For the same compound, the TGI ([22]; read-out: pTGI (converted)) was 13.8 µM.
